EBV gp42 block – inhibitors of Epstein-Barr virus glycoprotein 42. Q1HVG2. actives 0.42% (n = 220,000). Fluorescence polarization binding assay, mP read-out. inhibition, % (tested at 21.74 µM). AID 1085; in the data active = inhibition above about 50%
GLD-1 TGE inh – GLD-1-TGE RNA interaction inhibition (C. elegans); purified GLD-1 + fluorescein TGE RNA, fluorescence polarization; inhibition, % at 5.96 µM; actives 0.44% (n = 320,000);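 active = percent inhibition above a per-plate cutoff, the plate mean of test compounds plus 3 SD, cut at about 30% in these data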;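 note: 0% = DMSO wells with GLD-1 and probe and 100% = wells lacking GLD-1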
MEX-5 binding – C. elegans MEX-5 TCR-2 RNA binding activity | MEX-5/FITC-TCR2 RNA binding, fluorescence polarization; hits give low values | activity score (negative = inhibition of binding), % at 10 µM | actives 0.38% (n = 300,000);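 active = inhibition past about -25% in most replicates, and total fluorescence under double the plate's negative control median, limit read from the data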;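 note: 0% = DMSO and -100% = 5 µM competing unlabeled TCR2 RNA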
Target sequence (Q9XUB2 whole entry, looked up): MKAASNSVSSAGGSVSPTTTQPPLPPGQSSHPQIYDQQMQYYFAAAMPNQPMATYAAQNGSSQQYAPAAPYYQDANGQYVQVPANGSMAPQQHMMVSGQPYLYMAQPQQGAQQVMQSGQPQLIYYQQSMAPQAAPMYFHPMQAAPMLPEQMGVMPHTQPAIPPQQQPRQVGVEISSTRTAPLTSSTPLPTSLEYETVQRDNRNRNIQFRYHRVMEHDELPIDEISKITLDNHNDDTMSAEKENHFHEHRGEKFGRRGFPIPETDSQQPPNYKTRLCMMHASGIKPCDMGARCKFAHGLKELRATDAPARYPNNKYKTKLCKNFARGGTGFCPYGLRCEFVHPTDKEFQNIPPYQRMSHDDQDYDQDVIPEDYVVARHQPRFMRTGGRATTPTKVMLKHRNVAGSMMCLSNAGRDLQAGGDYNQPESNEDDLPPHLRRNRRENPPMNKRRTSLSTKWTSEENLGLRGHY
IMP-1 inhibitor – blocks Pseudomonas aeruginosa IMP-1 metallo-beta-lactamase | purified IMP-1, nitrocefin hydrolysis, epi-absorbance fluorescence | inhibition, % at 5.6 µM | actives 0.45% (n = 290,000) | AID 1556;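 active = inhibition above the mean plus 3 SD of all compounds in the same screening run, cut at about 4.5% in these data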;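 note: 0% = IMP-1 with DMSO and 100% = DMSO wells lacking enzyme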
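System: purified IMP-1; amount: IMP-1 0.2 nM before substrate addition; compound: single dose, 5.6 µM; times: 25 °C, 15 min preincubation, 25 min reaction; signal: Epi-absorbance via hydrolysed-nitrocefin quenching of white-plate fluorescence, 480/530 nm, EDTA stop; benchmarks: DMSO with and without IMP-1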
VIM-2 inhibitor – inhibitors of Pseudomonas aeruginosa VIM-2 metallo-beta-lactamase. AID 1527. purified VIM-2, nitrocefin hydrolysis, epi-absorbance fluorescence. actives 0.89% (n = 290,000). inhibition, % at 5.6 µM;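 active = inhibition above the mean of all tested compounds plus 3 SD, cutoff set per screening run, cut at about 7.5% in these data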;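 note: red hydrolysis product quenches plate fluorescence so inhibitors raise well fluorescence; 0% = enzyme with DMSO and 100% = DMSO without enzyme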
Bcl-xL primary – inhibitors of human Bcl-xL | actives 0.7% (n = 320,000) | inhibition, % at 10.9 µM | GST-Bcl-xL / FITC-Bim BH3 peptide fluorescence polarization | Q07817;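 active = inhibition above the mean of all tested compounds plus 3 SD, cutoff set per campaign, cut at about 30% in these data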;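 note: 0% = DMSO wells and 100% = unlabeled Bim-BH3 peptide competitor; inhibitors lower millipolarization by displacing the labeled peptide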
Target sequence (Q07817 whole entry, looked up): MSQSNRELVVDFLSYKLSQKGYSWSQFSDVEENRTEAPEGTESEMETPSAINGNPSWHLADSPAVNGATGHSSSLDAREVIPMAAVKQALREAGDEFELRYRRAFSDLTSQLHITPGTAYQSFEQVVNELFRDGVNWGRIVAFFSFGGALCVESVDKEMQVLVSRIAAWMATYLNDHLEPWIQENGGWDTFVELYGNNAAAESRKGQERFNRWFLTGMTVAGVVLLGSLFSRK
Active calls of the source: *; ! = not confirmed by another sample. Rows were chosen to be rich in hits. Some 2.2% of all compounds tested hit in one or more screens of this group.

How did CC(OC(=O)CNC(=O)c1ccc(Cl)cc1)C(=O)NC1CCCCC1C (stereo not drawn) do in these assays?
GLD-1 TGE inh: 2; MEX-5 binding: -4; Bcl-xL primary: 7

What do the screens show for `NC(CO)C(=O)NNCc1ccc(O)c(O)c1O` (stereo not drawn)?
EBV gp42 block: -3; GLD-1 TGE inh: 22; MEX-5 binding: -33*; IMP-1 inhibitor: 0; VIM-2 inhibitor: 0; Bcl-xL primary: 36*

How did C=CCN1C=C2C(=O)C(C)(OC(=O)CC)C(=O)C=C2C=C1CCCC (stereo not drawn) do in these assays?
EBV gp42 block: 4; GLD-1 TGE inh: 42*; MEX-5 binding: -7; Bcl-xL primary: 29

What do the screens show for `COC(=O)c1cc(NCc2ccccc2F)ccc1N1CCOCC1`?
EBV gp42 block: -18; GLD-1 TGE inh: 5; IMP-1 inhibitor: 15*; VIM-2 inhibitor: -2; Bcl-xL primary: 4

Results for O=C(NNC(=O)c1sccc1-n1cccc1)c1ccccc1 ?
EBV gp42 block: -17; GLD-1 TGE inh: 0; MEX-5 binding: -1; IMP-1 inhibitor: -2; VIM-2 inhibitor: -3; Bcl-xL primary: 6

What do the screens show for `Cc1ccc(-c2csc(NC(=O)CSc3nc4ccccc4c(=O)n3CCCN(C)C)n2)cc1`?
EBV gp42 block: 8; GLD-1 TGE inh: 0; MEX-5 binding: 0; IMP-1 inhibitor: -2; VIM-2 inhibitor: -5; Bcl-xL primary: 2

How did Cc1oc(C)c2c(=O)ccc3c(c12)OC(N)=C(C#N)C3c1ccccc1 (stereo not drawn) do in these assays?
EBV gp42 block: -14; GLD-1 TGE inh: 9; MEX-5 binding: -7; IMP-1 inhibitor: -1; VIM-2 inhibitor: -2; Bcl-xL primary: 32*

How did O=C(CC1SC(=O)N(c2ccccc2)C1=O)Nc1cccc2ccccc12 (stereo not drawn) do in these assays?
EBV gp42 block: 10; GLD-1 TGE inh: 3; MEX-5 binding: 3; IMP-1 inhibitor: 4.8*; VIM-2 inhibitor: 0; Bcl-xL primary: 15

Results for Cn1c(=O)cc(SCC(=O)N2CCN(c3ccccc3)CC2)c2ccccc21 ?
EBV gp42 block: -29; GLD-1 TGE inh: 10; MEX-5 binding: 0; IMP-1 inhibitor: -2; VIM-2 inhibitor: -1; Bcl-xL primary: 3

What do the screens show for `Cc1nc(-c2ccc([N+](=O)[O-])cc2)nc2[nH]ccc(=O)c12`?
MEX-5 binding: 4; IMP-1 inhibitor: 0; VIM-2 inhibitor: 9.7*

How did O=c1cc(CN2CCN(c3ccccc3O)CC2)nc2sccn12 do in these assays?
EBV gp42 block: 17; GLD-1 TGE inh: 8; MEX-5 binding: -8; IMP-1 inhibitor: -3; VIM-2 inhibitor: -3; Bcl-xL primary: 27

What do the screens show for `O=C(CN1CCOCC1)n1c2ccccc2c2ccccc21`?
EBV gp42 block: -6; GLD-1 TGE inh: -2; MEX-5 binding: -1; IMP-1 inhibitor: -1; VIM-2 inhibitor: -6; Bcl-xL primary: 7

How did COC(=O)c1ccc(N/N=C/c2cc([N+](=O)[O-])cc(OC)c2O)cc1 do in these assays?
EBV gp42 block: -1; GLD-1 TGE inh: -1; MEX-5 binding: -11; IMP-1 inhibitor: -3; VIM-2 inhibitor: -4; Bcl-xL primary: 36*

Results for Cc1c(OCC(=O)C(C)(C)C)ccc2c3c(c(=O)oc12)CCCC3 ?
GLD-1 TGE inh: -3; MEX-5 binding: 1; IMP-1 inhibitor: -4; VIM-2 inhibitor: 5; Bcl-xL primary: 8

Results for O=C(Nc1ccccc1N1CCN(C(=O)c2ccccc2)CC1)c1ccc(Cl)cc1 ?
EBV gp42 block: 8; GLD-1 TGE inh: -5; MEX-5 binding: 0; IMP-1 inhibitor: -3; VIM-2 inhibitor: 0; Bcl-xL primary: 2

Results for Cn1cc(-c2nnc(-c3ccccc3)o2)c2ccccc21 ?
EBV gp42 block: -16; GLD-1 TGE inh: 5; MEX-5 binding: 0; IMP-1 inhibitor: 4.9*; VIM-2 inhibitor: 0; Bcl-xL primary: -2

How did CCOC(=O)N1CCN(/C=C(\C#N)c2nc3ccccc3s2)CC1 do in these assays?
EBV gp42 block: -48; GLD-1 TGE inh: -76; MEX-5 binding: -50*; IMP-1 inhibitor: -2; VIM-2 inhibitor: -1; Bcl-xL primary: -43

What do the screens show for `CCN1C(=O)/C(=C2\SC(=S)N(CCCOC)C2=O)c2ccccc21`?
EBV gp42 block: -4; GLD-1 TGE inh: -4; MEX-5 binding: -2; IMP-1 inhibitor: -4; VIM-2 inhibitor: 0; Bcl-xL primary: 4

Results for CCOC(=O)Cc1nnc(NC(=O)C(CC)Sc2nnc3c4ccccc4n(C)c3n2)s1 (stereo not drawn) ?
EBV gp42 block: 3; GLD-1 TGE inh: 3; MEX-5 binding: -2; IMP-1 inhibitor: -1; VIM-2 inhibitor: 9.3*; Bcl-xL primary: 8

Results for C#CCOC(=O)/C(=C/C=C/c1ccccc1)NC(=O)c1ccccc1 ?
EBV gp42 block: 61*; GLD-1 TGE inh: 3; MEX-5 binding: 0; IMP-1 inhibitor: -1; VIM-2 inhibitor: -1; Bcl-xL primary: 8

Results for Cc1cc(O)c(-c2cc(O)c(C)cc2O)cc1O ?
EBV gp42 block: -20; GLD-1 TGE inh: 16; MEX-5 binding: -80*; IMP-1 inhibitor: 0; VIM-2 inhibitor: 7; Bcl-xL primary: 20

Results for O=C(CCN1C(=O)C2CC=CCC2C1=O)Nc1cccc(Cl)c1 (stereo not drawn) ?
GLD-1 TGE inh: 3; MEX-5 binding: 1; IMP-1 inhibitor: -4; VIM-2 inhibitor: -5; Bcl-xL primary: 1

What do the screens show for `CC1CCN(S(=O)(=O)c2ccc3nc(N4CCN(c5ccccc5)CC4)ccc3c2)CC1`?
GLD-1 TGE inh: 5; MEX-5 binding: 2; IMP-1 inhibitor: -4; VIM-2 inhibitor: 1; Bcl-xL primary: 4

What do the screens show for `C=CCn1c(O)c(N=O)c2cc(C)ccc21`?
EBV gp42 block: 4; GLD-1 TGE inh: -2; MEX-5 binding: 1; IMP-1 inhibitor: -2; VIM-2 inhibitor: -1; Bcl-xL primary: 6

Results for CCOC(=O)C1=C(C)Nc2ncnn2C1c1cc(Br)ccc1F (stereo not drawn) ?
EBV gp42 block: -30; GLD-1 TGE inh: 10; MEX-5 binding: -3; IMP-1 inhibitor: -2; VIM-2 inhibitor: -3; Bcl-xL primary: -1

How did CCOC(=O)c1c(C)[nH]c(C)c1S(=O)(=O)N(C)CC(=O)Nc1cccc(C)c1 do in these assays?
GLD-1 TGE inh: 3; MEX-5 binding: 3; IMP-1 inhibitor: -1; VIM-2 inhibitor: 0; Bcl-xL primary: 0

How did CCCCC(=O)NC(=S)Nc1ccccc1C(=O)Nc1ccccc1 do in these assays?
EBV gp42 block: -20; GLD-1 TGE inh: 0; MEX-5 binding: 0; IMP-1 inhibitor: 13*; VIM-2 inhibitor: 0; Bcl-xL primary: 8

Results for CCN(CC(=O)Nc1ccc(NC(C)=O)cc1)C(=O)c1ccc(=O)n(C)n1 ?
GLD-1 TGE inh: 5; Bcl-xL primary: -5

What do the screens show for `COc1ccc(C2=CSC3=NCCN23)cc1OC`?
GLD-1 TGE inh: -4; MEX-5 binding: -1; IMP-1 inhibitor: -4; VIM-2 inhibitor: 9.0*; Bcl-xL primary: 4

High-throughput results from PubChem.
